# Measured values as given in ChEMBL document CHEMBL4354797, “Novel Pyrazolo[4,3- d]pyrimidine as Potent and Orally Active Inducible Nitric Oxide Synthase (iNOS) Dimerization Inhibitor with Efficacy in Rheumatoid Arthritis Mouse Model” (J Med Chem, 2019).
# The source made the active and inactive calls. The rule behind the calls is not given here.
# Columns and labels:
# [1] = test system: Rattus norvegicus; assay: Antiarthritic activity in Sprague-Dawley rat model of arthritis assessed as decrease in CFA-induced synovial hyperplasia at 40 and 80 mg/kg, ig administered daily for 28 days starting from 14 days post-immunization and measured every 3 days by H and E staining based histopathological analysis; type: functional, organism-based
# How it was run: (§1)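 Knee joints of adjuvant-arthritic rats were taken after intragastric dosing once daily, days 14–28 post-immunization (test agent 40 or 80 mg/kg; aspirin 50 mg/kg). Sections stained with H&E were scored by microscopy for synovial hyperplasia, inflammatory cell infiltration and bone/cartilage destruction, against normal and untreated arthritic rats.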
# [2] = test system: Rattus norvegicus; assay: Antiarthritic activity in Sprague-Dawley rat model of arthritis assessed as inhibition of CFA-induced cartilage destruction at 80 mg/kg, ig administered daily for 28 days starting from 14 days post-immunization and measured every 3 days by H and E staining based histopathological analysis; type: functional, organism-based; how it was run: as §1
# [3] = test system: RAW264.7; assay: Cytotoxicity against LPS-induced mouse RAW264.7 cells assessed as reduction in cell viability; type: cell-based
# [4] = test system: Rattus norvegicus; assay: Antiinflammatory activity in ig dosed CFA-induced Sprague-Dawley rat model of arthritis assessed as reduction in IL-1beta level in serum administered daily for 28 days starting from 14 days post-immunization; type: functional, organism-based
# How it was run: (§2)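 Serum NO, TNF-α, IL-1β and IL-6 measured in adjuvant-arthritic rats given intragastric dosing once daily, days 14–28 after immunization (test agent 40 or 80 mg/kg; aspirin 50 mg/kg), compared with untreated arthritic and normal rats. n=5 per group, mean±s.d.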
# [5] = test system: RAW264.7; assay: Antiinflammatory activity in mouse RAW264.7 cells assessed as inhibition of LPS-induced NO production preincubated for 1 hr followed by LPS addition and measured after 24 hrs by Griess reagent-based assay; type: functional, cell-based; details: Mus musculus, RAW264.7; read-out: IC50
# How it was run: (§3)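 RAW 264.7 cells pretreated with compound for 1 h, then LPS 1 µg/mL for 24 h. Single-point inhibition at 10 µM. IC50 by regression of inhibition over several concentrations. At least three independent experiments.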
# [6] = test system: RAW264.7; assay: Antiinflammatory activity in mouse RAW264.7 cells assessed as inhibition of LPS-induced NO production at 10 uM preincubated for 1 hr followed by LPS addition and measured after 24 hrs by Griess reagent-based assay relative to control; type: functional; how it was run: as §3
# [7] = test system: Rattus norvegicus; assay: Antiinflammatory activity in ig dosed CFA-induced Sprague-Dawley rat model of arthritis assessed as reduction in TNF-alpha level in serum administered daily for 28 days starting from 14 days post-immunization; type: functional, organism-based; how it was run: as §2
# [8] = test system: Rattus norvegicus; assay: Antiarthritic activity in CFA-induced Sprague-Dawley rat arthritic model assessed as inhibition of hind paw swelling at 40 mg/kg, ig administered daily for 28 days starting from 14 days post-immunization and measured on day 30; type: functional, organism-based
# How it was run: (§4)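 Rat adjuvant-induced arthritis. Test agent given intragastrically once daily from day 14 to 28 after adjuvant immunization (40 or 80 mg/kg). Aspirin 50 mg/kg intragastric was the positive control. Hind paw swelling and arthritis index measured every 3 days, with body weight tracked; day 30 also reported. n=5 per group, mean±s.d., Tukey's test.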
# [9] = test system: Rattus norvegicus; assay: Antiinflammatory activity in ig dosed CFA-induced Sprague-Dawley rat model of arthritis assessed as reduction in IL-6 level in serum administered daily for 28 days starting from 14 days post-immunization; type: functional, organism-based; how it was run: as §2
# [10] = target: T1, Nitric oxide synthase, inducible (Mus musculus) (UniProt P29477); assay: Potency index, ratio of indomethacin IC50 to compound IC50 for inhibition of iNOS in LPS-stimulated mouse RAW264.7 cells; type: cell-based
# T1 sequence (whole entry): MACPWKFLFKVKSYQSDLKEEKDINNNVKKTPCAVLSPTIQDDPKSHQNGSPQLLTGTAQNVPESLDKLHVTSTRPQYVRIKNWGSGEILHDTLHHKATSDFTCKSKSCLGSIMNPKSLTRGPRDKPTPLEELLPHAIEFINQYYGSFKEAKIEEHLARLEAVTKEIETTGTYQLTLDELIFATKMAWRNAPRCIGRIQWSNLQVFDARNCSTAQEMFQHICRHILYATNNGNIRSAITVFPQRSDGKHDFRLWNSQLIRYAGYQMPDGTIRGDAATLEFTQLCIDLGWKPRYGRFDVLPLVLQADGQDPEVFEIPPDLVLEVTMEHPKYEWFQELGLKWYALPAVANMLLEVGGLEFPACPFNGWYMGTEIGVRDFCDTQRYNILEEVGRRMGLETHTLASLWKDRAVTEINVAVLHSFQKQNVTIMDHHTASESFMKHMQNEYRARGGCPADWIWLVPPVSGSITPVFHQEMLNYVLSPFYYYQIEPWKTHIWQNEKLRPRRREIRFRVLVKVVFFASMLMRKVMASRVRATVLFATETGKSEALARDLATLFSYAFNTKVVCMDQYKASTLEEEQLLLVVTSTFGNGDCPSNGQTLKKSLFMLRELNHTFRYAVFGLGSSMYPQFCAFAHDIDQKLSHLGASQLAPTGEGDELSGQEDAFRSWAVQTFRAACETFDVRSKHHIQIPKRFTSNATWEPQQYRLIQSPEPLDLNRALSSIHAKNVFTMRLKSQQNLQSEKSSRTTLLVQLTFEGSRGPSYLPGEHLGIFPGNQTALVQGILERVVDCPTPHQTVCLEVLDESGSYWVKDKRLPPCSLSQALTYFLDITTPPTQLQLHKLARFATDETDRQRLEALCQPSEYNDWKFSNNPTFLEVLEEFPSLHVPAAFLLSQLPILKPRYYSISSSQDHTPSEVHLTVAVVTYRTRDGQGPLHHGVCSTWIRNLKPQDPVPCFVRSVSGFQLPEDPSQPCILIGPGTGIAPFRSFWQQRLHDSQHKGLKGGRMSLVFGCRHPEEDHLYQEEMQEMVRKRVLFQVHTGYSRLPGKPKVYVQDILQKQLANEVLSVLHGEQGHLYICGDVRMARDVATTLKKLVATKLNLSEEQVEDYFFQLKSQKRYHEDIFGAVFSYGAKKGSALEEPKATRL
# [11] = Toxicity in Sprague-Dawley rat model of CFA-induced arthritis assessed as reduction in body weight loss at 40 to 80 mg/kg, ig administered daily for 28 days starting from 14 days post-immunization and measured on day 30; type: organism-based; details: in vivo, po; how it was run: as §4
# [12] = test system: RAW264.7; assay: Inhibition of iNOS expression in LPS-induced mouse RAW264.7 cells at 1 to 4 uM preincubated for 1 hr followed by LPS-stimulation by Western blot analysis; type: functional, cell-based
# How it was run: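 RAW 264.7 cells pretreated with the indicated compound concentrations for 1 h, then LPS 1 µg/mL for 24 h. iNOS protein assessed by Western blot on 8% SDS-PAGE, with β-actin as loading control. At least three independent experiments, each in duplicate.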
# [13] = target: T2, Nitric oxide synthase, inducible (Mus musculus, UniProt P29477); assay: Inhibition of iNOS in LPS-stimulated mouse RAW 264.7 cells preincubated for 1 hr followed by LPS-stimulation and measured after 6 hrs by fluorescence based assay; details: read-out: IC50
# T2 sequence (P29477 whole entry): T1 sequence (whole entry)
# How it was run: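 Inhibition calculated relative to LPS-stimulated and unstimulated controls. IC50 obtained by regression of inhibition rates at several concentrations. Indomethacin served as positive control.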
# [14] = test system: RAW264.7; assay: Cytotoxicity against mouse RAW264.7 cells assessed as reduction in cell viability; type: cell-based
# [15] = test system: Rattus norvegicus; assay: Antiarthritic activity in Sprague-Dawley rat model of arthritis assessed as inhibition of CFA-induced inflammatory cell infiltration at 40 and 80 mg/kg, ig administered daily for 28 days starting from 14 days post-immunization and measured every 3 days by H and E staining based histopathological analysis; type: functional, organism-based; how it was run: as §1
# [16] = test system: Rattus norvegicus; assay: Antiinflammatory activity in ig dosed CFA-induced Sprague-Dawley rat model of arthritis assessed as reduction in NO level in serum administered daily for 28 days starting from 14 days post-immunization; type: functional, organism-based; how it was run: as §2
# [17] = target: T1, Nitric oxide synthase, inducible (Mus musculus); assay: Inhibition of iNOS dimerization in LPS-induced mouse RAW264.7 cells at 1 to 4 uM preincubated for 1 hr followed by LPS-stimulation and measured after 24 hrs by immunoblot analysis; type: cell-based
# [18] = test system: Rattus norvegicus; assay: Antiarthritic activity in Sprague-Dawley rat model of arthritis assessed as inhibition of CFA-induced cartilage destruction at 50 mg/kg, ig administered daily for 28 days starting from 14 days post-immunization and measured every 3 days by H and E staining based histopathological analysis; type: functional, organism-based; how it was run: as §1
# [19] = test system: Rattus norvegicus; assay: Antiarthritic activity in Sprague-Dawley rat model of arthritis assessed as effect on CFA-induced synovial hyperplasia at 50 mg/kg, ig administered daily for 28 days starting from 14 days post-immunization and measured every 3 days by H and E staining based histopathological analysis; type: functional, organism-based; how it was run: as §1
# [20] = test system: Rattus norvegicus; assay: Antiarthritic activity in CFA-induced Sprague-Dawley rat arthritic model assessed as inhibition of hind paw swelling at 50 mg/kg, ig administered daily for 28 days starting from 14 days post-immunization and measured on day 30; type: functional, organism-based; how it was run: as §4
# [21] = test system: Rattus norvegicus; assay: Antiinflammatory activity in CFA-induced Sprague-Dawley rat model of arthritis assessed as reduction in IL-1beta level in serum at 50 mg/kg, ig administered daily for 28 days starting from 14 days post-immunization; type: functional, organism-based; how it was run: as §2
# [22] = test system: Rattus norvegicus; assay: Antiinflammatory activity in CFA-induced Sprague-Dawley rat model of arthritis assessed as reduction in TNF-alpha level in serum at 50 mg/kg, ig administered daily for 28 days starting from 14 days post-immunization; type: functional, organism-based; how it was run: as §2
# [23] = test system: Rattus norvegicus; assay: Antiinflammatory activity in CFA-induced Sprague-Dawley rat model of arthritis assessed as reduction in IL-6 level in serum at 50 mg/kg, ig administered daily for 28 days starting from 14 days post-immunization; type: functional, organism-based; how it was run: as §2
# [24] = test system: Rattus norvegicus; assay: Antiinflammatory activity in CFA-induced Sprague-Dawley rat model of arthritis assessed as reduction in NO level in serum at 50 mg/kg, ig administered daily for 28 days starting from 14 days post-immunization; type: functional, organism-based; how it was run: as §2
# [25] = test system: Rattus norvegicus; assay: Antiarthritic activity in Sprague-Dawley rat model of arthritis assessed as inhibition of CFA-induced inflammatory cell infiltration at 50 mg/kg, ig administered daily for 28 days starting from 14 days post-immunization and measured every 3 days by H and E staining based histopathological analysis; type: functional, organism-based; how it was run: as §1
smiles,measurement,setting,value
CCCc1nn(C)c2c(NC(C)C)nc(/C=C/c3cc(OC)c(OC)c(OC)c3)nc12,Activity,[1],Active
same,Activity,[2],Active
same,IC50,[3],> 50 µM
same,Activity,[4],Dose-dependent effect
same,IC50,[5],3.17 µM
same,inhibition at 10 µM,[6],90.4%
same,Activity,[7],Dose-dependent effect
same,inhibition,[8],Active
same,Activity,[9],Dose-dependent effect
same,Ratio IC50,[10],22
same,Activity,[11],Non-Toxic
same,inhibition,[12],inactive
same,IC50,[13],1.12 µM
same,IC50,[14],> 50 µM
same,Activity,[15],Active
same,Activity,[16],Dose-dependent effect
same,inhibition,[17],Active
CC(=O)Oc1ccccc1C(=O)O,Activity,[18],Active
same,Activity,[19],Active
same,Activity,[20],Active
same,Activity,[21],Active
same,Activity,[22],Active
same,Activity,[23],Active
same,Activity,[24],Active
same,Activity,[25],Active
